Converted amounts (≈) assume the structure as drawn. The source made the active and inactive calls. No cut-off for these calls is given here.

One assay concerns Escherichia coli. Kind of assay: Antibacterial activity against Escherichia coli ATCC 35218 after 24 hrs by agar diffusion method. The assay is classed as functional. The gist of the method: (§1)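 Agar cup diffusion against the listed ATCC strains. Each compound was dissolved at 1 mg/mL in DMF, and 100 μL was placed in each cup. Plates were incubated at 37 C for 24 h, and the inhibition zone diameters were measured in mm.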
Background: Agar diffusion results depend on both activity and mobility in agar.

In assay [1] the test system is Klebsiella pneumoniae. Kind of assay: Antibacterial activity against Klebsiella pneumoniae ATCC 10032 after 24 hrs by agar diffusion method. The assay is classed as functional, organism-based. The gist of the method:
as §1

Assay [2] deals with Staphylococcus aureus. The assay is described as follows: Antibacterial activity against Staphylococcus aureus ATCC 6538P after 24 hrs by agar diffusion method. The assay is classed as functional. The gist of the method:
as §1

Assay [3] has as its system Candida albicans. The assay is described as follows: Antifungal activity against Candida albicans ATCC 2091 after 24 hrs by agar diffusion method. The assay is classed as functional. The gist of the method:
as §1

Assay [4] has as its system Pseudomonas aeruginosa. The assay is described as follows: Antibacterial activity against Pseudomonas aeruginosa ATCC 9027 after 24 hrs by agar diffusion method. The assay is classed as functional, organism-based. The gist of the method: as §1
Assay [5] concerns Radical scavenging activity. Kind of assay: Antioxidant activity assessed as DPPH radical scavenging activity after 30 mins by TLC […] assay. The assay is classed as functional. The gist of the method: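 TLC autographic DPPH assay. Samples at 1 mg/mL in MeOH were spotted at 6 μg each as 4 mm spots, with vitamin E as the positive control. The plate was sprayed with 0.2% (w/v) DPPH in MeOH, and scavenging spots were read 30 min after spraying.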
Background: Loss of DPPH colour is used to gauge radical scavenging.

The subject of another assay is HeLa. Kind of assay: Cytotoxicity against human HeLa cells after 72 hrs by MTT assay. The assay is classed as functional, cell-based. The gist of the method: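 HeLa cells were plated overnight at 37 C in 5% CO2. Samples were serially diluted 1:4 down the plate, with adriamycin and DMSO as controls. After 72 h, viability was read at 490 nm as MTS reduction to formazan. IC50 (μg/mL) was calculated from the dilution series.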
On the technique in general: Formazan colour is commonly taken as a measure of viable cells.

Assay [6] concerns Staphylococcus aureus. The assay is described as follows: Antibacterial activity against Staphylococcus aureus ATCC 6538P at 15 ug/disk after 24 hrs by agar diffusion method. The conditions noted are these: read-out: IZ. The assay is classed as functional. The procedure, abridged: (§2)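 Reference drugs were tested in the same agar diffusion series at the stated loads: chloramphenicol 30 μg/disk, ciprofloxacin 5 μg/disk, erythromycin 15 μg/disk, and clotrimazole 10 mg/mL (100 μL). Plates were read at 37 C for 24 h, and inhibition zones were recorded in mm.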

Assay [7] concerns Pseudomonas aeruginosa. The assay is described as follows: microbe, parasite or virus in culture. The conditions noted are these: ATCC 9027, 24 h, read-out: IZ.
In assay [8] the test system is Candida albicans. The assay is described as follows: Antifungal activity against Candida albicans ATCC 2091 at 10 mg/mL after 24 hrs by agar diffusion method. The class given is functional. The conditions noted are these: ATCC 2091, 24 h, read-out: IZ. The gist of the method:
as §2

Assay [9] deals with Staphylococcus aureus. The assay is described as follows: Antibacterial activity against Staphylococcus aureus ATCC 6538P at 30 ug/disk after 24 hrs by agar diffusion method. The assay is classed as functional. The conditions noted are these: read-out: IZ. The gist of the method: as §2
Assay [10] deals with Pseudomonas aeruginosa. Kind of assay: Antibacterial activity against Pseudomonas aeruginosa ATCC 9027 at 30 ug/disk after 24 hrs by agar diffusion method. The assay is classed as functional. The conditions noted are these: ATCC 9027, 24 h, read-out: IZ. The procedure, abridged:
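Agar diffusion against P. aeruginosa ATCC 9027, using reference antibiotic disks at 30 μg/disk. Plates incubated at 37 C for 24 h, and the inhibition zone diameter read in mm.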

In assay [11] the test system is Klebsiella pneumoniae. Kind of assay: Antibacterial activity against Klebsiella pneumoniae ATCC 10032 at 30 ug/disk after 24 hrs by agar diffusion method. The assay is classed as functional. The conditions noted are these: ATCC 10032, 24 h, read-out: IZ. The procedure, abridged:
as §2

`COc1c(Br)cc(/C=C/C(=O)N[C@H](CCCNC(=N)N)C(=O)O)cc1Br`: the outcome with Escherichia coli, in the assay with Klebsiella pneumoniae [1], in the assay with Staphylococcus aureus [2], with Candida albicans [3] and with Pseudomonas aeruginosa [4] was inactive.

Usually IC50 stands for the midpoint of a concentration-inhibition curve. High values mean weaker potency in that assay, low ones greater potency in that assay. Regarding `COc1ccc(O)c(CC(N)=O)c1Br` [SUBEREAPHENOL], the “inhibition zone (IZ)” value in the assay on Escherichia coli came to 18 mm; in the assay with Staphylococcus aureus [2], 10 mm; in the assay on Candida albicans [3] it was 20 mm. Also, the result in [5] was Active. The IC50 with HeLa turned out to be 19 µg/mL (≈ 73.1 µM).

For the compound `CC[C@H]1OC(=O)[C@H](C)[C@@H](O[C@H]2C[C@@](C)(OC)[C@@H](O)[C@H](C)O2)[C@H](C)[C@@H](O[C@@H]2O[C@H](C)C[C@H](N(C)C)[C@H]2O)[C@](C)(O)C[C@@H](C)C(=O)[C@H](C)[C@@H](O)[C@]1(C)O` [ERYTHROMYCIN], the zone of inhibition at 15 µg/disc with Staphylococcus aureus [6] is 8 mm.

Take `COC1=C(Br)[C@H](O)[C@@]2(C=C1Br)CC(C(=O)NCCCCNC(=O)C1=NO[C@]3(C=C(Br)C(OC)=C(Br)[C@@H]3O)C1)=NO2` [AEROTHIONIN]: the “inhibition zone (IZ)” value with Staphylococcus aureus [2] was found to be 5 mm. Besides, the outcome with Candida albicans [3] was inactive.

As to `COc1ccc(/C=C/C(=O)N[C@H](CCCNC(=N)N)C(=O)O)cc1Br`, the result in the assay with Escherichia coli, with Klebsiella pneumoniae [1], in the assay with Staphylococcus aureus [2], in the assay on Candida albicans [3] and with Pseudomonas aeruginosa [4] was inactive.

Consider `O=C(O)c1cn(C2CC2)c2cc(N3CCNCC3)c(F)cc2c1=O` [CIPROFLOXACIN], for which the zone of inhibition at 5 µg/disc in the assay with Pseudomonas aeruginosa [7] was determined as 8 mm.

For `Clc1ccccc1C(c1ccccc1)(c1ccccc1)n1ccnc1` [CLOTRIMAZOLE], the zone of inhibition at 10000 µg/mL with Candida albicans [8] stood at 28 mm.

As to `COC1=C(Br)[C@H](O)[C@@]2(C=C1Br)CC(C(=O)NCCCCNC(=N)N)=NO2` [PUREALDIN L], in the assay with Staphylococcus aureus [2], the “inhibition zone (IZ)” value is reported as 5 mm. Besides, the outcome in the assay with Candida albicans [3] was inactive.

Take `NC(=O)CC1(O)C=C(Cl)C(=O)C(Cl)=C1` [DICHLOROVERONGIAQUINOL]: in the assay on Escherichia coli, the “inhibition zone (IZ)” value came out at 15 mm. For the same compound, the result in the assay with Candida albicans [3] was inactive. Besides, 13 µg/mL (≈ 55.1 µM) corresponded to half-maximal inhibition in the assay on HeLa (IC50).

Turning to `O=C(N[C@H](CO)[C@H](O)c1ccc([N+](=O)[O-])cc1)C(Cl)Cl` [CHLORAMPHENICOL], the values for the zone of inhibition at 30 µg/disc in the assay on Staphylococcus aureus [9], in the assay with Pseudomonas aeruginosa [10] and in the assay with Klebsiella pneumoniae [11] were 9 mm, 7 mm and 10 mm, respectively.

These data come from ChEMBL document CHEMBL1811775, “Brominated arginine-derived alkaloids from the red sea sponge Suberea mollis” (J Nat Prod, 2011).
